Active and inactive are the calls of the source.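 How the source made its calls: active means maximum inhibition above 30% at any tested concentration, with a dose response curve fitted; inactive means no inhibition at any dose or no dose response curve.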

Outcome data for 36 compounds are collected here from PubChem BioAssay AID540324 (Johns Hopkins Ion Channel Center, 2011).

The nature of this test: parental HEK293 potassium flux blockers – cell-based, FluxOR thallium flux, concentration-response, set 2, counter-screen for KCNK9 inhibitor project, SAR follow-up (AID 540324). The note with it: FluxOR fluorescence ratio; series mostly up to 30 µM. A digest of the protocol: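 System – parental HEK293 cells lacking KCNK9 expression · Reagent – K+/Tl+ sulfate stimulus, 5x stock · Dosing – Ten-concentration dilution series per compound · Times – dye loading 90 min at room temperature in dark, compound exposure 20 min · Detection – fluorescence of thallium-sensitive FluxOR dye · Repeats – at least two replicates per compound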
Background: A counterscreen serves to expose hits that act by an unwanted route or on another target.
For `Cc1ccc(C(=O)Nc2cccc(NC(=O)c3ccccc3)c2)cc1`, the outcome was inactive.

As for `Cc1cccc(C(=O)Nc2cccc(NC(=O)c3ccco3)c2)c1`, the result was inactive.

Consider `CCOc1ccc(NC(=O)c2cccc(NC(=O)C3CCCC3)c2)cc1`, for which the result was inactive.

As to `O=C(Nc1cccc(NC(=O)c2ccccn2)c1)c1ccccc1`, the outcome was inactive.

`CCOc1ccccc1NC(=O)c1cccc(NC(=O)C2CCOC2)c1` (stereo unspecified): the outcome was inactive.

`O=C(Nc1cccc(NC(=O)c2cccnc2)c1)c1ccccc1`: the result was inactive.

Consider `CCOc1ccccc1NC(=O)c1cccc(NC(=O)C2CCCO2)c1` (stereo unspecified), for which the outcome was inactive.

As to `CN(C)c1ccc(C(=O)Nc2cccc(NC(=O)c3ccccc3)c2)cc1`, the outcome was inactive.

For `O=C(Nc1cccc(NC(=O)c2ccc(C(F)(F)F)cc2)c1)c1ccccc1`, the outcome was inactive.

As to `CCOc1ccccc1NC(=O)c1cccc(NC(=O)c2cccc(C(F)(F)F)c2)c1`, the outcome was inactive.

For `CC(C1CC2CCC1C2)n1c(-c2ccccc2Cl)n[nH]c1=S` (stereo unspecified), the result was inactive.

Regarding `O=C(Nc1ccccc1Cl)c1cccc(NC(=O)C2CCCC2)c1`, the result was inactive.

On to `COc1ccc(C(=O)Nc2cccc(NC(=O)c3cccc(C)c3)c2)cc1`, for which the outcome was inactive.

Consider `CCOc1ccccc1NC(=O)c1cccc(NC(=O)C2CC2)c1`, for which the outcome was inactive.

Consider `O=C(Nc1cccc(NC(=O)c2cccc(C(F)(F)F)c2)c1)c1ccccc1`, for which the outcome was inactive.

Consider `O=C(Nc1cccc(NC(=O)C2CCCCC2)c1)c1ccccc1`, for which the result was inactive.

For `O=C(Nc1cccc(NC(=O)c2ccncc2)c1)c1ccccc1`, the outcome was inactive.

Consider `CC(C)n1c(-c2ccco2)n[nH]c1=S`, for which the result was inactive.

Consider `CCOc1ccccc1NC(=O)c1cccc(NC(=O)CC2CCCC2)c1`, for which the result was inactive.

For the compound `CC(C1CC2CCC1C2)n1c(C2CCOC2)n[nH]c1=S` (stereo unspecified), the result was inactive.

`O=C(Nc1cccc(NC(=O)c2ccoc2)c1)c1ccccc1`: the result was inactive.

On to `CCOc1ccccc1NC(=O)c1cccc(NC(=O)c2ccccc2)c1`, for which the outcome was inactive.

As for `CCOc1ccccc1NC(=O)c1cccc(NC(=O)C(C)(C)C)c1`, the outcome was inactive.

Take `COc1cccc(OC)c1C(=O)Nc1cccc(NC(=O)c2cccc(C)c2)c1`: the result was inactive.

Regarding `Cc1cccc(C(=O)Nc2cccc(NC(=O)c3ccncc3)c2)c1`, the outcome was inactive.

For the compound `CCOc1ccccc1NC(=O)c1cccc(NC(=O)CC2CCCCC2)c1`, the outcome was inactive.

For `Cc1cccc(C(=O)Nc2cccc(NC(=O)c3ccccc3C)c2)c1`, the result was inactive.

As for `O=C(Nc1cccc(NC(=O)c2ccc(Cl)cc2)c1)c1ccccc1`, the result was inactive.

Consider `CCOc1cccc(NC(=O)c2cccc(NC(=O)C3CCCC3)c2)c1`, for which the outcome was inactive.

Take `CC(C1CC2CCC1C2)n1c(-c2cccc(Cl)c2)n[nH]c1=S` (stereo unspecified): the result was inactive.

Regarding `Cc1ccc(-c2n[nH]c(=S)n2C(C)C2CC3CCC2C3)cc1` (stereo unspecified), the outcome was inactive.

With `CCOc1ccccc1NC(=O)c1cccc(NC(=O)c2ccc(C)cc2)c1`, the result was inactive.

On to `CCOc1ccccc1C(=O)Nc1cccc(NC(=O)c2ccccc2OC)c1`, for which the result was inactive.

With `COc1ccccc1NC(=O)c1cccc(NC(=O)c2ccccc2C(F)(F)F)c1`, the outcome was inactive.

For the compound `CCOc1ccccc1NC(=O)c1cccc(NC(=O)c2ccccc2C(F)(F)F)c1`, the result was inactive.

Regarding `Cc1cccc(C(=O)Nc2cccc(NC(=O)c3cccc(Cl)c3)c2)c1`, the outcome was inactive.
